# PostGolgi yeast: growth inhibition of a yeast mutant, post-Golgi transport screen; post-Golgi transport phenotypic cell assay; inhibition, % at 10 µM; hit rate 0.9% among 98,000;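 also: yeast cells grown in 1536-well plates; yeast grown about 18 h at 30C before absorbance read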
# HePTP inh: inhibitors of human HePTP phosphatase | P35236 | recombinant HePTP phosphatase activity, OD absorbance | inhibition, % at 20 µM | hit rate 0.64% among 110,000; in the data active = inhibition above about 50%;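 also: plate controls were vehicle for no effect and reference inhibitor for full effect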
# tolC growth inh: E. coli tolC mutant growth inhibition; E. coli BW25113 tolC mutant growth, OD615; growth inhibition, % at 10 µM (by protocol); hit rate 2.2% among 65,000; AID 573;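 active = growth inhibition at or above a cutoff equal to the mean over every tested compound plus 3 SD, cut at about 60% in these data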;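 also: growth measured after 20 h incubation at 37 °C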
#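 Material: E. coli BW25113 ΔtolC::kan, tolC deletion mutant strain. Measure: percent growth inhibition. Schedule: 37 °C, 20 h exposure. Doses: single-point testing at 10 µM. Signal: A615 absorbance measurement. Buffer or medium: kanamycin-containing LB broth (50 µg/mL).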
# PostGolgi ctrl: yeast control strain growth, post-Golgi counter-screen; efflux-deficient yeast background strain, growth absorbance A615, 16 h; inhibition, % at 10 µM; hit rate 5% among 98,000
# E coli WT exp: E. coli BW25113 growth inhibition, expanded screen; OD600 absorbance; growth inhibition, % at 100 µM; hit rate 0.15% among 98,000; AID 710;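 active = growth inhibition above about 50% at one test dose, limit read from the data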;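 also: growth measured after 20 h incubation at 37 °C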
# PLAP act: activators of human placental alkaline phosphatase. P05187. purified PLAP enzyme, luminescent substrate read-out; hits give high values. hit rate 1.2% among 96,000. AID 696. activation fold at 20 µM; in the data active = activation fold above about 2
# Target sequence (P05187 whole entry, looked up): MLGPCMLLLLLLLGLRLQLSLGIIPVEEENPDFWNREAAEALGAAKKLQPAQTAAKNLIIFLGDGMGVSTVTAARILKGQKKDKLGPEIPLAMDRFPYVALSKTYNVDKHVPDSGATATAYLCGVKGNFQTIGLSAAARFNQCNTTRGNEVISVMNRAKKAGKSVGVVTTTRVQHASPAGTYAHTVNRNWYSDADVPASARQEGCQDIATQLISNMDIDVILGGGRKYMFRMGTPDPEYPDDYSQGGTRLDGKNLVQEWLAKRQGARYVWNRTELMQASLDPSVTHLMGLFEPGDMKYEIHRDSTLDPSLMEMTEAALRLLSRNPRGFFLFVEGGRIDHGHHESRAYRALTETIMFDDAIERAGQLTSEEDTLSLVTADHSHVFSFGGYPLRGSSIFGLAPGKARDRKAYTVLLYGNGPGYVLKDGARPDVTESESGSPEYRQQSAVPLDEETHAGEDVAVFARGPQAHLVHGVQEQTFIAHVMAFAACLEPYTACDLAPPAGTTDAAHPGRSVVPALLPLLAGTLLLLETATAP
# * = called active by the depositor; · = no result shown. Sampled rows, rich in hits. Any-hit rate of the full collection: about 5.5%. Rule as the data show it, unless noted: active = inhibition above about 30%; inactive = the rest.
SMILES,PostGolgi yeast,HePTP inh,tolC growth inh,PostGolgi ctrl,E coli WT exp,PLAP act
Cc1cc(C)c2[nH]c(=O)c(C(c3nnnn3CC3CCCO3)N3CCC(C)CC3)cc2c1 (stereo unspecified),8,5,29,10,-14,1.6
CN(C)S(=O)(=O)N(CC(=O)Nc1ccccc1F)c1ccccc1,·,·,-7,·,·,·
CN(c1ccccc1)C(c1ccc(F)cc1)c1nnnn1C1CCCC1 (stereo unspecified),-2,12,73*,9,-15,1
CC(C)(C)OC(=O)N1N=C(C(F)(F)F)CC1(O)C(C)(C)C (stereo unspecified),·,7,·,·,·,·
Cn1c(=O)c2c(nc(OCc3cccnc3)n2Cc2c(F)cccc2Cl)n(C)c1=O,-4,6,12,30*,-11,0.8
Cc1cccc(-c2noc(CN(C(=O)CCc3ccccc3)C(C)C)n2)c1,-3,6,76*,28,0,1.3
COc1ccc(C2CC(c3ccc(Cl)c(Cl)c3)Nc3nc(N)nn32)cc1 (stereo unspecified),1,2,26,36*,-6,1
CN1CCN(C(=O)CN2C(=O)/C(=C/c3cccc(Br)c3)SC2=S)CC1,·,-16,·,·,·,·
Cc1cccc(OCC(=O)Nc2cccc(Br)c2)c1,·,-6,·,·,·,·
Cc1ccc(NC(=O)CSC2=C(C#N)C(c3ccco3)C3=C(CC(C)(C)CC3=O)N2)cc1 (stereo unspecified),3,2,69*,13,-13,0.9
CCOc1ccc(NC(=O)NCCCn2c(C)nc3cc(C)c(C)cc32)cc1,6,·,·,1,10,2.2*
CCSc1nnc(NC(=O)NCC(F)(F)F)s1,45*,-4,15,-4,11,1
CC1C(=O)CC(c2ccccc2)N(C)C1c1ccccc1 (stereo unspecified),0,7,45,22,2,1
N=c1sc(Cc2cccc(Cl)c2)cn1CC(=O)c1ccc(F)cc1,·,5,·,·,·,·
CCOC(=O)C1CCN(C(=O)Cn2cccc2C(=O)c2ccccc2)CC1,4,·,·,7,-7,0.9
Cc1sc2ncnc(NCc3ccccc3)c2c1C,-4,·,·,6,1,1
CCC(c1nnnn1Cc1ccco1)N1CCN(c2cc(Cl)ccc2C)CC1 (stereo unspecified),4,0,43,56*,-10,1.6
Cn1c(Sc2ccccc2Cl)c(C=O)c2ccccc21,5,·,·,13,-8,1.1
COc1ccc(NC(=O)CN2CCN(C3c4ccccc4-c4ccccc43)CC2)c(OC)c1,3,7,27,68*,-14,1.6
O=C(C1CCCCC1)N1CCCC(c2nc(-c3ccc(F)cc3)no2)C1 (stereo unspecified),-3,4,-2,9,-10,1.5
C=C(C)COc1ccc(-c2n[nH]c(C)c2Oc2ccccc2OC)c(O)c1,0,-2,88*,17,9,1.7
Cc1ccccc1S(=O)(=O)NNC(=O)C(=O)NNc1ccccn1,-5,·,·,-7,28,2.4*
Cc1ccc(NC(=O)c2onc(C)c2Cl)cc1,-5,·,·,9,-5,0.9
O=C(O)C1CC(O)CN1C(=O)Oc1ccccc1 (stereo unspecified),·,105*,·,·,·,·
O=C1NC(=O)N(c2ccc(Br)cc2)C(=O)/C1=C/c1cccc(O)c1,·,7,·,·,·,·
SMILES,PostGolgi yeast,HePTP inh,tolC growth inh,PostGolgi ctrl,E coli WT exp,PLAP act
CC(C)C(=O)N(Cc1cc2ccccc2[nH]c1=O)C(C)C,13,5,-6,0,-2,1
COc1ccccc1NS(=O)(=O)c1cc(C(=O)N2CC(C)CC(C)C2)ccc1C (stereo unspecified),87*,·,·,88*,4,1.7
CCOc1cc(C=O)ccc1OCc1c(C)no[n+]1[O-],·,-10,·,·,·,·
CC(=O)C1=C(O)C(=O)N(CCCC(=O)O)C1c1ccc([N+](=O)[O-])cc1 (stereo unspecified),·,-25,·,·,·,·
Cc1ccc(C)c(Cn2c(CN(C)Cc3ccccc3)nc3c2c(=O)n(C)c(=O)n3C)c1,3,1,81*,45*,-6,1.7
O=C1CCCc2nc3nc4ccccc4n3cc21,-5,15,93*,-6,46,1.2
O=C(Nc1ccc(-c2nc3ccccc3o2)cc1)c1cccs1,·,5,·,·,·,·
Cc1noc(C)c1COC(=O)c1cc2c(C)nn(-c3ccc(F)cc3)c2s1,·,-6,-22,·,·,0.8
CCCCOc1ccc(C(=O)NCc2ccc3c(c2)OCO3)cc1,·,-6,·,·,·,·
C=CCn1c(=O)n2ncnc2c2c3c(sc21)CCCC3,3,·,·,5,3,1.7
O=C(N/N=C/c1ccccc1O)c1cnccn1,·,104*,·,·,·,·
Cc1nc(-c2ccccc2)nc(N/N=C/c2ccc(N(C)C)cc2)c1C,·,6,·,·,·,·
COc1ccc(-c2nc(=S)[nH][nH]2)cc1,9,4,0,16,-1,2*
O=C(COc1ccc(Cl)cc1Cl)Nc1nc2n(n1)C(c1ccccc1)CC(=O)N2 (stereo unspecified),-4,46,5,-1,-4,1.6
Cc1[nH]n(-c2ccccc2)c(=O)c1C=Nc1ccc(Cl)cc1Cl,·,-13,·,·,·,·
CC(Oc1ccc(Br)cc1)C(=O)N1CCc2ccccc21 (stereo unspecified),3,-11,20,27,-2,·
Cc1nc(N)c(C#N)c(-c2ccccc2)c1C,-1,4,-2,31*,-5,1
CCOc1ccc2nc(Nc3nc(CSc4nnnn4-c4ccccc4)cc(=O)[nH]3)nc(C)c2c1,-1,·,·,10,-15,2.5*
COc1ccc(Cl)cc1NC(=O)c1cc2nc(-c3ccccc3)cc(C)n2n1,·,103*,·,·,·,·
CCOc1ccccc1NS(=O)(=O)c1cc(Cl)ccc1Cl,·,-6,·,·,·,·
CCCCN(CN1C(=O)C2CC=C(Cl)CC2C1=O)CN1C(=O)C2CC=C(Cl)CC2C1=O (stereo unspecified),·,-14,·,·,·,·
COc1ccc(S(=O)(=O)N2CCN(Cc3ccc([N+](=O)[O-])cc3)CC2)cc1,·,57*,·,·,·,·
CCOCCOC(=O)c1cccc(NC(=O)C(C(C)C)N2C(=O)c3ccccc3C2=O)c1 (stereo unspecified),·,4,·,·,·,·
O=C(CC1Nc2ccccc2NC1=O)Nc1ccc(Br)cc1 (stereo unspecified),·,6,·,·,·,·
COc1ccccc1C1C(C#N)=C(N)Oc2cc(C)n(CCCn3ccnc3)c(=O)c21 (stereo unspecified),9,-1,-14,0,-6,2*
O=C(Nc1ccc([N+](=O)[O-])cc1)c1ccccc1C(F)(F)F,·,-5,·,·,·,·
O=c1c(F)cn(Cc2ccccc2)c(=O)n1Cc1ccccc1,·,-3,·,·,·,·
C(=C\c1ccccc1)/CSc1nnc(-c2ccccn2)n1Cc1ccco1,2,5,93*,45*,-12,1.2
N#Cc1c(NC(=O)c2ccc(Br)o2)n(-c2ccccc2)c2nc3ccccc3nc12,·,14,62*,·,·,·
O=C(O)C1CC(O)CN1C(=O)c1ccco1 (stereo unspecified),4,·,·,8,-1,0.9

# High-throughput results from PubChem.
